From ChEMBL document CHEMBL4152384, “Pyrtriazoles, a Novel Class of Store-Operated Calcium Entry Modulators: Discovery, Biological Profiling, and in Vivo Proof-of-Concept Efficacy in Acute Pancreatitis” (J Med Chem, 2018)
pIC50: −log10 of the molar value. Values belong to the compound of their own block, whether it stands above or below them. Activity calls are given as the source filed them. The calls are words filed in the database; no cut-off is given here.

Tests used:
[1] = target: T1, Stromal interaction molecule 1 & 2/Calcium release-activated calcium channel protein 1 (Mus musculus) (UniProt Q8BWG9+P70302+P83093); experiment: (§1) Modulation of STIM1/STIM2/Orai1 in mouse BV2 cells assessed as induction of store-operated calcium entry by measuring residual activity at 10 uM preincubated for 30 mins followed by tBhQ-mediated Ca2+ depletion and Ca2+ re-addition to extracellular solution measured for 600 secs by Fluo-4 AM-based fluorometric assay relative to control; type: cell-based
[2] = target: T2, Short transient receptor potential channel 1 & 3/Stromal interaction molecule 1/Calcium release-activated calcium channel protein 1 (Homo sapiens) (UniProt Q96D31+Q13507+Q13586+P48995); experiment: as §1, with “TRPC1/TRPC3/STIM1/Orai1” for “STIM1/STIM2/Orai1”, “HEK” for “mouse BV2”; type: cell-based
[3] = system: Jurkat; experiment: as §1, with “Induction” for “Modulation”, “store-operated calcium entry” for “STIM1/STIM2/Orai1”, “human Jurkat” for “mouse BV2”; type: cell-based
[4] = target: Stromal interaction molecule 1 & 2/Calcium release-activated calcium channel protein 1 (Homo sapiens, UniProt Q13586+Q96D31+Q9P246); experiment: Inhibition of STIM1/STIM2/Orai1 (unknown origin) expressed in mouse BV2 cells assessed as induction of store-operated calcium entry by measuring residual activity preincubated for 30 mins followed by tBhQ, mediated Ca2+ depletion and re-addition measured for 600 secs by Fluo-4 AM-based fluorometric assay; type: cell-based
[5] = target: Short transient receptor potential channel 1 & 3/Stromal interaction molecule 1/Calcium release-activated calcium channel protein 1 (Homo sapiens, UniProt P48995+Q13507+Q13586+Q96D31); experiment: as §1, with “TRPC1/TRPC3/STIM1/Orai1” for “STIM1/STIM2/Orai1”, “HEK” for “mouse BV2”, “activity” for “activity at 10 uM”; type: cell-based
[6] = as §1, with “Induction” for “Modulation”, “store-operated calcium entry” for “STIM1/STIM2/Orai1”, “human Jurkat” for “mouse BV2”, “activity” for “activity at 10 uM”; type: cell-based
[7] = Cytotoxicity against HEK cells assessed as cell viability at 10 uM by MTT assay relative to control; type: cell-based; settings: human, read-out: Activity
Summary of the method: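 Hek cells treated 24 h with compound at 10 μM; viability determined by MTT assay.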

[8] = target: T3, ORAI1/STIM1 (Homo sapiens) (UniProt Q96D31+Q13586); experiment: Inhibition of Orai1/STIM1 (unknown origin) expressed in HEK cells assessed as reduction in store-operated calcium currents at 10 uM by patch clamp assay relative to control; type: cell-based
Summary of the method: (§2)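 Whole-cell ISOC recorded in Hek cells stably overexpressing Orai1 and transiently expressing STIM1; internal solution strongly buffered with 20 mM BAPTA; compound at 10 μM versus untreated control.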

[9] = target: Transient receptor potential cation channel subfamily V member 1 (Homo sapiens) (UniProt Q8NER1); experiment: Antagonist activity at TRPV1 (unknown origin) expressed in HEK cells assessed as inhibition of capsaicin-induced calcium increase at 10 uM by fura-2-based assay; type: cell-based
Summary of the method: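 TRPV1-overexpressing Hek cells; calcium rise evoked by capsaicin (100 nM), test compounds at 10 μM; peak amplitude read out; mean ± SEM of 600 cells from 30 plates on four separate experimental days.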

[10] = target: Transient receptor potential cation channel subfamily M member 8 (Homo sapiens) (UniProt Q7Z2W7); experiment: Antagonist activity at TRPM8 (unknown origin) expressed in HEK cells assessed as inhibition of menthol -mediated calcium increase at 10 uM by fura-2-based assay; type: cell-based
Summary of the method: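 TRPM8-overexpressing Hek cells; calcium rise evoked by menthol (100 μM), test compounds at 10 μM; peak amplitude read out; mean ± SEM of 600 cells from 30 plates on four separate experimental days.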

[11] = Metabolic stability in CD1 mouse plasma assessed as residual compound level at 50 uM after 30 mins by LC-UV analysis; type: ADME, cell-free; settings: read-out: Stability
Summary of the method: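 Compounds incubated in mouse plasma for 30 min; percentage of residual substrate determined.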

[12] = target: T1, Stromal interaction molecule 1 & 2/Calcium release-activated calcium channel protein 1 (Mus musculus); experiment: as §1, with “100” for “10”; type: cell-based
[13] = target: T2, Short transient receptor potential channel 1 & 3/Stromal interaction molecule 1/Calcium release-activated calcium channel protein 1 (Homo sapiens); experiment: as §1, with “TRPC1/TRPC3/STIM1/Orai1” for “STIM1/STIM2/Orai1”, “HEK” for “mouse BV2”, “100” for “10”; type: cell-based
[14] = system: Jurkat; experiment: as §1, with “Induction” for “Modulation”, “store-operated calcium entry” for “STIM1/STIM2/Orai1”, “human Jurkat” for “mouse BV2”, “100” for “10”; type: cell-based
[15] = Drug metabolism in CD1 mouse liver microsomes assessed as 1-(4-(4-(3-Carboxyphenyl)-1H-1,2,3-triazol-1-yl)phenyl)-5-(trifluoromethyl)-1H-pyrazole-4-carboxylic Acid metabolite formation at 50 uM after 60 mins by mass spectroscopic analysis; type: ADME, microsome
[16] = system: voltage-gated calcium channel (Mus musculus); experiment: Antagonist activity at voltage-gated calcium channels in C57/BL6 mouse cerebellar granule cells assessed as inhibition of KCl-induced voltage dependent calcium entry at 10 uM by fura-2-based assay
[17] = system: voltage-gated calcium channel (Mus musculus); experiment: as above; remark: listed apart in the source
[18] = Drug level in CD1 mouse liver microsomes treated with 3-(1-(4-(4-((Pentan-2-yloxy)carbonyl)-5-(trifluoromethyl)-1H-pyrazol-1-yl)-phenyl)-1H-1,2,3-triazol-4-yl)benzoic acid at 50 uM after 60 mind by mass spectroscopic analysis; type: ADME, microsome
[19] = species on record: Homo sapiens; experiment: Modulation of Orai1/STIM1 (unknown origin) expressed in HEK cells assessed as potentiation of store-operated calcium currents by measuring reduction in time constant of channel activation in presence of 20 mM BAPTA and 150 nM Ca2+ containing internal solution by patch clamp assay relative to control; type: cell-based
[20] = target: T2, Short transient receptor potential channel 1 & 3/Stromal interaction molecule 1/Calcium release-activated calcium channel protein 1 (Homo sapiens); experiment: (§3) Modulation of TRPC1/TRPC3/STIM1/Orai1 in HEK cells assessed as induction of store-operated calcium entry by measuring increase in AUC of calcium entry at 0.3 to 10 uM preincubated for 30 mins followed by tBhQ-mediated Ca2+ depletion and Ca2+ re-addition to extracellular solution measured for 600 secs by Fluo-4 AM-based fluorometric assay relative to control; type: cell-based
[21] = target: T2, Short transient receptor potential channel 1 & 3/Stromal interaction molecule 1/Calcium release-activated calcium channel protein 1 (Homo sapiens); experiment: as §3, with “peak amplitude” for “AUC of calcium entry”; type: cell-based
[22] = target: T2, Short transient receptor potential channel 1 & 3/Stromal interaction molecule 1/Calcium release-activated calcium channel protein 1 (Homo sapiens); experiment: as §3, with “slope” for “AUC of calcium entry”; type: cell-based
[23] = target: T1, Stromal interaction molecule 1 & 2/Calcium release-activated calcium channel protein 1 (Mus musculus); experiment: (§4) Modulation of STIM1/STIM2/Orai1 in mouse BV2 cells assessed as induction of store-operated calcium entry by measuring increase in AUC of calcium entry at 0.3 to 10 uM preincubated for 30 mins followed by tBhQ-mediated Ca2+ depletion and Ca2+ re-addition to extracellular solution measured for 600 secs by Fluo-4 AM-based fluorometric assay relative to control; type: cell-based
[24] = target: T1, Stromal interaction molecule 1 & 2/Calcium release-activated calcium channel protein 1 (Mus musculus); experiment: as §4, with “peak amplitude” for “AUC of calcium entry”; type: cell-based
[25] = target: T1, Stromal interaction molecule 1 & 2/Calcium release-activated calcium channel protein 1 (Mus musculus); experiment: as §4, with “slope” for “AUC of calcium entry”; type: cell-based
[26] = system: Jurkat; experiment: as §3, with “Induction” for “Modulation”, “store-operated calcium entry” for “TRPC1/TRPC3/STIM1/Orai1”, “human Jurkat” for “HEK”, “peak amplitude” for “AUC of calcium entry”; type: cell-based
[27] = system: Jurkat; experiment: as §3, with “Induction” for “Modulation”, “store-operated calcium entry” for “TRPC1/TRPC3/STIM1/Orai1”, “human Jurkat” for “HEK”; type: cell-based
[28] = system: Jurkat; experiment: as §3, with “Induction” for “Modulation”, “store-operated calcium entry” for “TRPC1/TRPC3/STIM1/Orai1”, “human Jurkat” for “HEK”, “slope” for “AUC of calcium entry”; type: cell-based
[29] = target: T3, ORAI1/STIM1 (Homo sapiens); experiment: Modulation of Orai1/STIM1 (unknown origin) expressed in HEK cells assessed as potentiation of store-operated calcium currents in presence of 20 mM BAPTA by patch clamp assay relative to control; type: cell-based; summary of the method: as §2
[30] = target: T3, ORAI1/STIM1 (Homo sapiens); experiment: Modulation of Orai1/STIM1 (unknown origin) expressed in HEK cells assessed as potentiation of store-operated calcium currents in presence of 20 mM BAPTA and 150 nM Ca2+ containing internal solution by patch clamp assay relative to control; type: cell-based
[31] = target: T2, Short transient receptor potential channel 1 & 3/Stromal interaction molecule 1/Calcium release-activated calcium channel protein 1 (Homo sapiens); experiment: as §1, with “TRPC1/TRPC3/STIM1/Orai1” for “STIM1/STIM2/Orai1”, “HEK” for “mouse BV2”, “uM in presence of shTRPC1” for “uM”; type: cell-based
[32] = target: Calcium release-activated calcium channel protein 1 (Mus musculus) (UniProt Q8BWG9); experiment: as §1, with “Orai1” for “STIM1/STIM2/Orai1”, “Stim1-/1 and Stim2-/- MEF” for “mouse BV2”; type: cell-based
[33] = target: T1, Stromal interaction molecule 1 & 2/Calcium release-activated calcium channel protein 1 (Mus musculus); experiment: as §1, with “entry” for “entry by measuring residual activity”, “800” for “600”; type: cell-based
Summary of the method: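 Microplate Fluo-4 assay in mouse microglial BV-2 cells. Stores emptied with tBhQ (50 μM) in presence of compound (10 μM); extracellular Ca2+ re-added after 600 s and intracellular Ca2+ read fluorimetrically; SOCE expressed versus control.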

[34] = target: T2, Short transient receptor potential channel 1 & 3/Stromal interaction molecule 1/Calcium release-activated calcium channel protein 1 (Homo sapiens); experiment: as §3, with “entry” for “entry by measuring increase in AUC of calcium entry”, “at” for “at 0.3 to”, “800” for “600”; type: cell-based
[35] = system: Jurkat; experiment: Induction of store-operated calcium entry in human Jurkat cells assessed as induction of store-operated calcium entry at 10 uM preincubated for 30 mins followed by tBhQ-mediated Ca2+ depletion and Ca2+ re-addition to extracellular solution measured for 800 secs by Fluo-4 AM-based fluorometric assay relative to control; type: cell-based

T2 sequence (P48995 whole entry partner): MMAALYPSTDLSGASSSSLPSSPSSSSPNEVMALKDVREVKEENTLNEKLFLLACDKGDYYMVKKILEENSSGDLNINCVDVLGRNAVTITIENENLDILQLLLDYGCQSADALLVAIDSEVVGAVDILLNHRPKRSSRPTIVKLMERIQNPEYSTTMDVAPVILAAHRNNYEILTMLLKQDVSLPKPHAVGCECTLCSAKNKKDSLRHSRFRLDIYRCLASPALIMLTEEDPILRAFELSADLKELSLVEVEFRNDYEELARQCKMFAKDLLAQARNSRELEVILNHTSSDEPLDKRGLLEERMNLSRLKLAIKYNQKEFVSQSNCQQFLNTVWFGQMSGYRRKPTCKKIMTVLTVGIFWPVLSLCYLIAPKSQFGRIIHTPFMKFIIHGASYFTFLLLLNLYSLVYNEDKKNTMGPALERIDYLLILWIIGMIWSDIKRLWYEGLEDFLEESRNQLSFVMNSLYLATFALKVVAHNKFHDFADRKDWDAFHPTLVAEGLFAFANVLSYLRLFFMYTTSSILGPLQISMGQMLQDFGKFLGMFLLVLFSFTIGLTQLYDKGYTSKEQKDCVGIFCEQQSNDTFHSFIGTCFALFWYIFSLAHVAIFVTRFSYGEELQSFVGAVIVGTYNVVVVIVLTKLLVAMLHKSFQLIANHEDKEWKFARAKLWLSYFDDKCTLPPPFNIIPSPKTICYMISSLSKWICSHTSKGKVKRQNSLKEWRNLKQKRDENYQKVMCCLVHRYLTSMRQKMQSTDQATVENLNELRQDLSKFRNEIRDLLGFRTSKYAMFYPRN
T2 sequence (Q13507 whole entry partner): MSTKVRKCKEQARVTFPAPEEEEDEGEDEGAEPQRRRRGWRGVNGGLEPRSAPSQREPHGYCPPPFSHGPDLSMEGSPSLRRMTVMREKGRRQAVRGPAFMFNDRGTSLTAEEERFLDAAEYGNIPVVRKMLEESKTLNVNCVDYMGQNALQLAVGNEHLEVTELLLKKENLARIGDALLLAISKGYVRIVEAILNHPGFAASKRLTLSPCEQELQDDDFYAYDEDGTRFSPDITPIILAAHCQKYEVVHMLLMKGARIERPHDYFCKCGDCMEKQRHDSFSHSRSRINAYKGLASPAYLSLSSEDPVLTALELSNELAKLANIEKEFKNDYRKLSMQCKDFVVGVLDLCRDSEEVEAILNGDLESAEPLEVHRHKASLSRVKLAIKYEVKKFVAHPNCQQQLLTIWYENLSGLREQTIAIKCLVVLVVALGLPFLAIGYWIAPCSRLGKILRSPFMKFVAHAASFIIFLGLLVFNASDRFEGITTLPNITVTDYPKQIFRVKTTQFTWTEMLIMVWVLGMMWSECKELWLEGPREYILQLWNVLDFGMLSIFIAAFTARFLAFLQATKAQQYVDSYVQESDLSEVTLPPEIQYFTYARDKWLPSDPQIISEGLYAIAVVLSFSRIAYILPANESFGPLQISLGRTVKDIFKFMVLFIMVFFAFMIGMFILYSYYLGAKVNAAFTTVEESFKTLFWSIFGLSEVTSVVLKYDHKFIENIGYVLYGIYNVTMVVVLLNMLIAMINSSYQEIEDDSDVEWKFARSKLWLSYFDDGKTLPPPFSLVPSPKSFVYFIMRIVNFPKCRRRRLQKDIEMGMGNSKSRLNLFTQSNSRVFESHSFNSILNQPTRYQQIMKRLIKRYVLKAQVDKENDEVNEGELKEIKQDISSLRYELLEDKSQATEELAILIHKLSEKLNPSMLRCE
T2 sequence (Q13586 23-685 partner limits assumed): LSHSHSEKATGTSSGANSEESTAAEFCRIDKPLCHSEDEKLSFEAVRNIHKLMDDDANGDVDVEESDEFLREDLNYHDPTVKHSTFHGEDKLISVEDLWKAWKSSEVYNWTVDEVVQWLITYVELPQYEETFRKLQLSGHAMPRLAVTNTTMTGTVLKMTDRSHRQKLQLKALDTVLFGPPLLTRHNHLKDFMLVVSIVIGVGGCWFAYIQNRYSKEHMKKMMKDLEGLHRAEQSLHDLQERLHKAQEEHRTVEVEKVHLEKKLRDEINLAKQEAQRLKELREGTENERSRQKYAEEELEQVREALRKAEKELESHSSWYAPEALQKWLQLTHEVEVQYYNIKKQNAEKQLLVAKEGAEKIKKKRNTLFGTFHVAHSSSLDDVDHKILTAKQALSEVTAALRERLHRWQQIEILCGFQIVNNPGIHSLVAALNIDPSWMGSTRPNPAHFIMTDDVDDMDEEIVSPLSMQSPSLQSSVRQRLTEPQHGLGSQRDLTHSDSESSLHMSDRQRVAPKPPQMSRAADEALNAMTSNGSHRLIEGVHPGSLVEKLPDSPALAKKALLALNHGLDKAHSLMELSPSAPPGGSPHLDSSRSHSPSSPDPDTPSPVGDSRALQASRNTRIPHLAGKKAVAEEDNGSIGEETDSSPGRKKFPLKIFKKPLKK
T2 sequence (Q96D31 whole entry): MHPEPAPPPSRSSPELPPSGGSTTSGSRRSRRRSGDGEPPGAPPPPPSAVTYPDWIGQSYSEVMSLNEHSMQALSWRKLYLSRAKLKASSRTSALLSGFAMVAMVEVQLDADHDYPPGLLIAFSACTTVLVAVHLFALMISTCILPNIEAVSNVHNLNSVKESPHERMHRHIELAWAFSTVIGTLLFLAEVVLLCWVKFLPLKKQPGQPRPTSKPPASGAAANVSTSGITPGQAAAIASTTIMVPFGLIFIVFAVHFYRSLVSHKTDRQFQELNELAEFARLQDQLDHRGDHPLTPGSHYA
T3 sequence (Q13586 23-685 partner limits assumed): as the sequence (Q13586 23-685 partner limits assumed) above
T3 sequence (Q96D31 whole entry): as the sequence (Q96D31 whole entry) above
Chain of Transient receptor potential cation channel subfamily V member 1 (Homo sapiens) (Q8NER1 whole entry): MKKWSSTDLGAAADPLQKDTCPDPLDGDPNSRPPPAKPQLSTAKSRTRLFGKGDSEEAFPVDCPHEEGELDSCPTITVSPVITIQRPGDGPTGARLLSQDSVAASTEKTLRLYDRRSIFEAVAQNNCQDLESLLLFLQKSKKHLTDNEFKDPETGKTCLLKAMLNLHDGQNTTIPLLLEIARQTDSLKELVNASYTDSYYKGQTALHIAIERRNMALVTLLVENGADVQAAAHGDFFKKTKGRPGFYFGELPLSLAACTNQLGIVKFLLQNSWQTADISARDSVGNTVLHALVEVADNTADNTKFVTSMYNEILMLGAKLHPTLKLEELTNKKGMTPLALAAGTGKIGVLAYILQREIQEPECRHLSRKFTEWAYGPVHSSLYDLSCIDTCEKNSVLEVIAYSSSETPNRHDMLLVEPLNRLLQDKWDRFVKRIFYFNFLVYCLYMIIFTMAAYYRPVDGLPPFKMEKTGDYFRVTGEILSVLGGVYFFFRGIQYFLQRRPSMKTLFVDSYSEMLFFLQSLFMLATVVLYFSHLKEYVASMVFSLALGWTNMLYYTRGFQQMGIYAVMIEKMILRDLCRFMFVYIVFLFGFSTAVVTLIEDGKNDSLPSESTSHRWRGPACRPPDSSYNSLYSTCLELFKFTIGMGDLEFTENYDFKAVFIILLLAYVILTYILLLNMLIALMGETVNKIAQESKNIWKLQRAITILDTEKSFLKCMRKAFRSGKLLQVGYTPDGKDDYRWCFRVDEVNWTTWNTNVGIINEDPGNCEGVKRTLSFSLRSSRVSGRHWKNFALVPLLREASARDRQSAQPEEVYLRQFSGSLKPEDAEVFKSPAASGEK
Chain of Transient receptor potential cation channel subfamily M member 8 (Homo sapiens) (Q7Z2W7 whole entry, looked up): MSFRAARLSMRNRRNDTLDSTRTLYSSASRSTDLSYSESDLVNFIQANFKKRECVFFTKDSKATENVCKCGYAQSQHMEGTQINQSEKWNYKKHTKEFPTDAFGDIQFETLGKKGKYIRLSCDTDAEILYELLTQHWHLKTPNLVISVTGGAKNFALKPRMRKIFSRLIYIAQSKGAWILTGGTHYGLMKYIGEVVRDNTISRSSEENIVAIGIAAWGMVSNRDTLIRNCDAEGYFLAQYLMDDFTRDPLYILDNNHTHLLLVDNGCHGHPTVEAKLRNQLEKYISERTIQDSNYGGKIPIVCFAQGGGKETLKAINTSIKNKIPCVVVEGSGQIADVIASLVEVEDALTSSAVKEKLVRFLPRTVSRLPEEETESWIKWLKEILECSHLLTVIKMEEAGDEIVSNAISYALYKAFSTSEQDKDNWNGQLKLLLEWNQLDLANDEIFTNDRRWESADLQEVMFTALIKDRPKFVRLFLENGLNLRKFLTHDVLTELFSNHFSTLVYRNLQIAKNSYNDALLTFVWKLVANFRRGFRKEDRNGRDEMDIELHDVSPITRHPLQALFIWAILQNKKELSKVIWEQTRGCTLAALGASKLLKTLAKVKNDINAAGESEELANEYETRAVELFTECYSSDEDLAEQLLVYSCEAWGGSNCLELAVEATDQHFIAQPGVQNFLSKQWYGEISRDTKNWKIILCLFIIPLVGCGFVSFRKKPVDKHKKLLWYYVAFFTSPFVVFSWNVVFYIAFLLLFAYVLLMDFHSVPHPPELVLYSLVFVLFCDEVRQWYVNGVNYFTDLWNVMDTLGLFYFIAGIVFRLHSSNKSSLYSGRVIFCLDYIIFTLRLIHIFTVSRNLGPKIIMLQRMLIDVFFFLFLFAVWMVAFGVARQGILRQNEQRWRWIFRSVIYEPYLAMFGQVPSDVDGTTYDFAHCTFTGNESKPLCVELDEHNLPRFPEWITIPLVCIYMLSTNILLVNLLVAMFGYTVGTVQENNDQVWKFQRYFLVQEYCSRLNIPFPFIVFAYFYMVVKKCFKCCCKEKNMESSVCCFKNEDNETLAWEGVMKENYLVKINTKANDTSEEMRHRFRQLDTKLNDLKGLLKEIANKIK
Chain of Calcium release-activated calcium channel protein 1 (Mus musculus) (Q8BWG9 whole entry): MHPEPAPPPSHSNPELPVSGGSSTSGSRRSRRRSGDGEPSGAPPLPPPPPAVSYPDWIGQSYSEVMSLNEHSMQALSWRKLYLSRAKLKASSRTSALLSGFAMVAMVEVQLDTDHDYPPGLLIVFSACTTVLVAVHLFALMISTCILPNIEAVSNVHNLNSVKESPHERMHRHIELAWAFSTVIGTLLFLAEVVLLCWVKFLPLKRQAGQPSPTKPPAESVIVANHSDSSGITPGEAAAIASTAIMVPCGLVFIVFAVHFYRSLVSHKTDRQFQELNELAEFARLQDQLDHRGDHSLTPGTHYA

Activity [1]: 54.7% | Activity [2]: 12.8% | pIC50 [4]: 5.31 | pIC50 [5]: 6.22 | pIC50 [6]: 6.22 | inhibition [8]: 40% | inhibition [9]: Active | inhibition [10]: inactive | remaining at 0.5 h, 50 µM [11]: 0% | residual activity [12]: < 100% | residual activity [13]: < 100% | Drug metabolism [15]: Metabolite_Notdetected | inhibition [16]: inactive | inhibition [17]: inactive
Structure (SMILES): CCOC(=O)c1cnn(-c2ccc(-n3cc(-c4cccc(C(=O)O)c4)nn3)cc2)c1C(F)(F)F
Activity [3]: 12.8% | viability at 10 µM [7]: 84% | residual activity [14]: < 100%

Drug uptake [18]: Active
Structure (SMILES): CCCC(C)OC(=O)c1cnn(-c2ccc(-n3cc(-c4cccc(C(=O)O[C@@H]5O[C@H](C(=O)O)[C@@H](O)[C@H](O)[C@H]5O)c4)nn3)cc2)c1C(F)(F)F (some centres not stated)

Activity [1]: 198% | Activity [2]: 213% | inhibition [9]: inactive | inhibition [10]: inactive | Activity [20]: Active | Activity [21]: Active | Activity [22]: Active | Activity [23]: Active | Activity [24]: Active | Activity [25]: Active | Activity [29]: Active | Activity [30]: inactive | Activity [31]: Active | Activity [32]: Active | Activity [33]: Active | Activity [34]: Active | inhibition [16]: inactive | inhibition [17]: inactive
Structure (SMILES): O=C(O)c1ccc(-c2cn(-c3ccc(-n4nc(C(F)(F)F)cc4C(F)(F)F)cc3)nn2)cc1
Activity [3]: 236% | Activity [19]: Active | Activity [26]: Active | Activity [27]: Active | Activity [28]: Active | Activity [35]: Active
